In ChEMBL document CHEMBL1126688, “Interphenylene 7-oxabicyclo[2.2.1]heptane oxazoles. Highly potent, selective, and long-acting thromboxane A2 receptor antagonists” (J Med Chem, 1993):

Experiments:
[1] = molecular target: T1, Thromboxane A2 receptor (Homo sapiens, UniProt P21731); test: Inhibitory binding activity against TXA2 receptor in human platelet membrane, using [3H]-SQ 29548 as the radioligand
T1 sequence (P21731 whole entry): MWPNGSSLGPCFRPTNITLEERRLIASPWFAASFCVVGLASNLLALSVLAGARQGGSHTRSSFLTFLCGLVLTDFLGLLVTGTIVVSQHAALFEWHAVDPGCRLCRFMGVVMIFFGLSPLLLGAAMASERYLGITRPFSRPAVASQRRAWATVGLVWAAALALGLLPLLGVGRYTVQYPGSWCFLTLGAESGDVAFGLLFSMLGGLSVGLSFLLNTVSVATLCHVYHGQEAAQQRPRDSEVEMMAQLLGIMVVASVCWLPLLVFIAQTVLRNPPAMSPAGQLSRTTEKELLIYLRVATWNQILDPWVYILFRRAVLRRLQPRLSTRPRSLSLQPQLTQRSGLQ
In short: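 Competition binding of [3H]-SQ 29,548 to TxA2 receptors in human platelet membranes, measured as inhibition of specific binding. Kd (inhibition constant) was calculated from each compound's I50 value. A slope factor is also reported.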

[2] = organism: Homo sapiens; test: Inhibitory activity against platelet aggregation, induced by U-46619 in human platelet rich plasma; assay type: functional; details: read-out: I50
In short: (§1)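 Human platelet-rich plasma. Aggregation was induced by exogenous arachidonic acid or by the TxA2 mimetic U-46,619, each at a single fixed agonist level. I50 was taken as the antagonist concentration giving 50% inhibition of aggregation.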

[3] = Partition coefficient (logP); assay type: physicochemical; details: octanol/water
In short: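 log P came from reversed-phase TLC Rm values on C18 plates. Eluent was acetone in 0.5 M aqueous KBr, buffered with 0.25 N triethylammonium phosphate to pH 7.3. Values were converted with a calibration curve built from shake-flask partition coefficients (pH 7.0) of seven oxabicycloheptane compounds spanning a range of lipophilicities.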

[4] = organism: Homo sapiens; test: Inhibitory activity against platelet aggregation, induced by arachidonic acid in human platelet rich plasma; assay type: functional; details: read-out: I50; in short: as §1
[5] = system: Mus musculus; test: In vivo duration of action required to prevent death in mice, after i.v. administration of U-46619 (2 mg/kg) at 0.2 mg/kg p.o.; details: po

Structure (SMILES)	Kd [1]	IC50 [2]	logP [3]	IC50 [4]	T50 [5]
O=C(O)CCc1ccccc1CC1C2CCC(O2)C1c1nc(C(=O)NCCCCN2CCCCC2)co1 (stereo not drawn)	22 nM	137 nM	0.53	30 nM	
O=C(O)CCc1ccccc1CC1C2CCC(O2)C1c1nc(C(=O)Nc2ccccc2)co1 (stereo not drawn)			1.19	12 nM	
O=C(O)Cc1cccc(CCC2C3CCC(O3)C2c2nc(C(=O)NCCCCC3CCCCC3)co2)c1 (stereo not drawn)	16.3 nM			146 nM	
O=C(O)CCc1ccccc1CC1C2CCC(O2)C1c1nc(C(=O)NCCCCC(F)(F)F)co1 (stereo not drawn)	4.8 nM	29 nM	1.59	12 nM	
CCC(C)(C)NC(=O)c1coc(C2C3CCC(O3)C2Cc2ccccc2CCC(=O)O)n1 (stereo not drawn)	0.8 nM	30 nM	0.51	12 nM	8.8 h
COc1ccc(CCCCNC(=O)c2coc(C3C4CCC(O4)C3Cc3ccccc3CCC(=O)O)n2)cc1 (stereo not drawn)	0.3 nM	62 nM	2.49	16 nM	
CC(C)(CCCCNC(=O)c1coc(C2C3CCC(O3)C2Cc2ccccc2CCC(=O)O)n1)C(=O)O (stereo not drawn)			0.5	64 nM	
CC(C)(Cc1ccccc1CC1C2CCC(O2)C1c1nc(C(=O)NCCCCC2CCCCC2)co1)C(=O)O (stereo not drawn)	36 nM	13 nM		4 nM	
O=C(NCCCCC1CCCCC1)c1coc(C2C3CCC(O3)C2Cc2ccccc2CCCO)n1 (stereo not drawn)	112 nM			1540 nM	
COc1ccc(NC(=O)c2coc(C3C4CCC(O4)C3Cc3ccccc3CCC(=O)O)n2)cc1 (stereo not drawn)			0.95	6 nM	
O=C(O)Cc1ccccc1CCC1C2CCC(O2)C1c1nc(C(=O)NCCCCC2CCCCC2)co1 (stereo not drawn)				1580 nM	
O=C(O)CCc1ccccc1CC1C2CCC(O2)C1c1nc(C(=O)NCCCCc2ccccc2)co1 (stereo not drawn)	0.3 nM	13 nM	1.8	4 nM	20 h
O=C(O)CCc1ccccc1CC1C2CCC(O2)C1c1nc(CO)co1 (stereo not drawn)				31000 nM	
O=C(O)Cc1cccc(CC2C3CCC(O3)C2c2nc(C(=O)NCCCCC3CCCCC3)co2)c1 (stereo not drawn)	1.2 nM	34 nM		12 nM	
O=C(O)c1cccc(CCC2C3CCC(O3)C2c2nc(C(=O)NCCCCC3CCCCC3)co2)c1 (stereo not drawn)	18.4 nM			110 nM	
O=C(O)CCc1ccccc1CC1C2CCC(O2)C1c1nc(C(=O)OCCCCC2CCCCC2)co1 (stereo not drawn)	1 nM	10 nM		2 nM	
CSc1ccc(CCCCNC(=O)c2coc(C3C4CCC(O4)C3Cc3ccccc3CCC(=O)O)n2)cc1 (stereo not drawn)	2.9 nM		1.66	6 nM	
O=C(O)CCc1ccccc1CCC1C2CCC(O2)C1c1nc(C(=O)NCCCCC2CCCCC2)co1 (stereo not drawn)		616 nM		63 nM	
O=C(O)CCc1ccccc1CC1C2CCC(O2)C1c1nc(C(=O)NCCCCc2ccc(O)cc2)co1 (stereo not drawn)	0.5 nM		1.49	12 nM	
CC(C)NC(=O)c1coc(C2C3CCC(O3)C2Cc2ccccc2CCC(=O)O)n1 (stereo not drawn)	26 nM	63 nM	0.05	7 nM	10 h
O=C(O)CCc1ccccc1CC1C2CCC(O2)C1c1nc(C(=O)Nc2ccc(Cl)cc2)co1 (stereo not drawn)			2.52	6 nM	25.8 h
O=C(O)CCc1ccccc1CC1C2CCC(O2)C1c1nc(/C=C/CCCCC2CCCCC2)co1 (stereo not drawn)		2760 nM		320 nM	
O=C(O)CCc1ccccc1CC1C2CCC(O2)C1c1nc(C(=O)NCCCCC(=O)NC2CCCCC2)co1 (stereo not drawn)	22 nM	82 nM	1.18	27 nM	

Structure (SMILES)	Kd [1]	IC50 [2]	logP [3]	IC50 [4]	T50 [5]
CS(=O)(=O)NC(=O)CCc1ccccc1CC1C2CCC(O2)C1c1nc(C(=O)NCCCCC2CCCCC2)co1 (stereo not drawn)	1.6 nM			2 nM	
CCOC(=O)CCc1ccccc1CC1C2CCC(O2)C1c1nc(C(=O)NCCCCC2CCCCC2)co1 (stereo not drawn)				290 nM	
O=C(O)CCc1ccccc1CC1C2CCC(O2)C1c1nc(C(=O)NCCCCc2ccc(Cl)cc2)co1 (stereo not drawn)	0.2 nM		3.52		18.6 h
CS(=O)(=O)c1ccc(CCCCNC(=O)c2coc(C3C4CCC(O4)C3Cc3ccccc3CCC(=O)O)n2)cc1 (stereo not drawn)			0.32	26 nM	
O=C(O)CCc1ccccc1CC1C2CCC(O2)C1c1nc(C(=O)NCCCCCO)co1 (stereo not drawn)	20 nM	35 nM	1.07	15 nM	
O=C(O)COc1ccccc1CC1C2CCC(O2)C1c1nc(C(=O)NCCCCC2CCCCC2)co1 (stereo not drawn)	3.2 nM	8 nM		7 nM	
O=C(NCCCCC1CCCCC1)c1coc(C2C3CCC(O3)C2Cc2ccccc2C(=O)O)n1 (stereo not drawn)		171 nM		52 nM	
NC(=O)CCc1ccccc1CC1C2CCC(O2)C1c1nc(C(=O)NCCCCC2CCCCC2)co1 (stereo not drawn)				1070 nM	
CC(C)(C)CCCCNC(=O)c1coc(C2C3CCC(O3)C2Cc2ccccc2CCC(=O)O)n1 (stereo not drawn)	0.6 nM	35 nM	3.41	8 nM	36.5 h
CN(CCCCC1CCCCC1)C(=O)c1coc(C2C3CCC(O3)C2Cc2ccccc2CCC(=O)O)n1 (stereo not drawn)			3.89	2 nM	
O=C(O)Cc1ccccc1CC1C2CCC(O2)C1c1nc(C(=O)NCCCCC2CCCCC2)co1 (stereo not drawn)	19 nM	97 nM		14 nM	
NC(=O)c1coc(C2C3CCC(O3)C2Cc2ccccc2CCC(=O)O)n1 (stereo not drawn)		258 nM	-0.78	44 nM	
O=C(O)CCc1ccccc1CC1C2CCC(O2)C1c1nc(C(=O)CCCCCC2CCCCC2)co1 (stereo not drawn)	0.05 nM	11 nM		4 nM	
O=C(O)CCCc1ccccc1CC1C2CCC(O2)C1c1nc(C(=O)NCCCCC2CCCCC2)co1 (stereo not drawn)	0.85 nM			6 nM	
O=C(O)CCc1ccccc1CC1C2CCC(O2)C1c1nc(C(=O)NC2CCCCC2)co1 (stereo not drawn)	4.5 nM		0.89		8.3 h
O=C(O)CCc1ccccc1CC1C2CCC(O2)C1c1nc(C(=O)NCCC2CCCCC2)co1 (stereo not drawn)	0.7 nM		1.03	2 nM	8.3 h
CNC(=O)c1coc(C2C3CCC(O3)C2Cc2ccccc2CCC(=O)O)n1 (stereo not drawn)	45 nM		-0.11		7.5 h
O=C(O)CCc1ccccc1CC1C2CCC(O2)C1c1nc(C(=O)NCCc2ccccc2)co1 (stereo not drawn)	0.7 nM	30 nM	0.98	9 nM	4 h
O=C(O)CCc1ccccc1CC1C2CCC(O2)C1c1nc(C(=S)NCCCCC2CCCCC2)co1 (stereo not drawn)	10.6 nM	9 nM		2 nM	
CCCCCN(C)C(=O)c1coc(C2C3CCC(O3)C2Cc2ccccc2CCC(=O)O)n1 (stereo not drawn)	11 nM		1	9 nM	11.3 h
CCCCCCCCCCNC(=O)c1coc(C2C3CCC(O3)C2Cc2ccccc2CCC(=O)O)n1 (stereo not drawn)	5.8 nM		3.86		4.3 h
CCCNC(=O)c1coc(C2C3CCC(O3)C2Cc2ccccc2CCC(=O)O)n1 (stereo not drawn)	10 nM	53 nM	0.4	8 nM	2.3 h
